Reference: ChEMBL document CHEMBL1155469, “Peptide nucleic acids conjugated to short basic peptides show improved pharmacokinetics and antisense activity in adipose tissue” (J Med Chem, 2010)
Activity calls are given as the source filed them.

Experiments:
Mus musculus [1] = assay: Inhibition of PTEN expression in Balb/C mouse kidney at 25 mg/kg, ip administered thrice a week for 2 weeks measured 48 hrs after last dose by Western blot analysis; format: functional, organism-based; design: dose 25 mg/kg
Procedure, shortened: (§1)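 Male Balb/c mice, 6–8 wk, n=4/group, dosed i.p. in PBS 3x/wk for 2 wk and killed 48 h after the last dose. Tissue was homogenized in RIPA buffer with protease inhibitors, and protein was measured by Lowry assay. Lysates were run on 10% PAGE and blotted to PVDF. Blots were probed with rabbit anti-PTEN (1:1000) and HRP anti-rabbit (1:2500), with ECL detection.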

Mus musculus [2] = assay: Toxicity in Balb/C mouse assessed as change in serum glucose levels at 25 mg/kg, ip administered thrice a week for 2 weeks measured 48 hrs after last dose; format: organism-based; design: dose 25 mg/kg, route intraperitoneal; conditions: in vivo
Procedure, shortened: (§2)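 Male Balb/c mice, 6–8 wk, n=4/group, received compound i.p. in PBS (10 ul/g) 3x/wk for 2 wk. Body weight was monitored throughout. At 48 h after the last dose, mice were anesthetized with isoflurane and bled by cardiac puncture. Serum AST, ALT, BUN, bilirubin, glucose and triglycerides were compared with the saline group. ALT rise below 2x normal was counted as absent.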

BCL1 = assay: Inhibition of PTEN expression in mouse BCL1 cells after 62 hrs by Western blotting; format: functional, cell-based; conditions: BCL1, 62 h
Procedure, shortened: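 BCL1 cells were grown in DMEM with 10% FBS at 37 °C, 5% CO2. Compound was delivered to 2×10^6 cells by electroporation (200 V, 1000 uF, 13 ohms), and cells were harvested 62 h later. Western blot of RIPA lysates used rabbit anti-PTEN and anti-CD40 (1:1000) with HRP secondary and ECL detection. PTEN was normalized to CD40. n=3, mean ± SD.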

Mus musculus [3] = assay: Toxicity in Balb/C mouse assessed as change in serum ALT levels at 25 mg/kg, ip administered thrice a week for 2 weeks measured 48 hrs after last dose; format: organism-based; design: dose 25 mg/kg, route intraperitoneal; conditions: in vivo; procedure, shortened: as §2
Mus musculus [4] = assay: Toxicity in Balb/C mouse assessed as change in serum bilirubin levels at 25 mg/kg, ip administered thrice a week for 2 weeks measured 48 hrs after last dose; format: organism-based; design: dose 25 mg/kg, route intraperitoneal; conditions: in vivo; procedure, shortened: as §2
Mus musculus [5] = assay: Inhibition of PTEN expression in Balb/C mouse liver at 25 mg/kg, ip administered thrice a week for 2 weeks measured 48 hrs after last dose by Western blot analysis; format: functional, organism-based; design: dose 25 mg/kg; procedure, shortened: as §1
Mus musculus [6] = assay: Toxicity in Balb/C mouse assessed as change in serum triglyceride levels at 25 mg/kg, ip administered thrice a week for 2 weeks measured 48 hrs after last dose; format: organism-based; design: dose 25 mg/kg, route intraperitoneal; conditions: in vivo; procedure, shortened: as §2
Mus musculus [7] = assay: Toxicity in Balb/C mouse assessed as change in body weight at 25 mg/kg, ip administered thrice a week for 2 weeks measured 48 hrs after last dose; format: organism-based; design: dose 25 mg/kg, route intraperitoneal; conditions: in vivo; procedure, shortened: as §2
Mus musculus [8] = assay: Inhibition of PTEN expression in Balb/C mouse white adipose tissue assessed as upregulation of isoform lacking exon at 25 mg/kg, ip administered thrice a week for 2 weeks measured 48 hrs after last dose […]; format: functional, organism-based; design: dose 25 mg/kg
Mus musculus [9] = assay: Toxicity in Balb/C mouse assessed as change in blood urea nitrogen levels at 25 mg/kg, ip administered thrice a week for 2 weeks measured 48 hrs after last dose; format: organism-based; design: dose 25 mg/kg, route intraperitoneal; conditions: in vivo; procedure, shortened: as §2
Mus musculus [10] = assay: Toxicity in Balb/C mouse assessed as change in serum AST levels at 25 mg/kg, ip administered thrice a week for 2 weeks measured 48 hrs after last dose; format: organism-based; design: dose 25 mg/kg, route intraperitoneal; conditions: in vivo; procedure, shortened: as §2
Mus musculus [11] = assay: Inhibition of PTEN expression in Balb/C mouse white adipose tissue assessed as reduction of full length transcript at 25 mg/kg, ip administered thrice a week for 2 weeks measured 48 hrs after last dose […]; format: functional, organism-based; design: dose 25 mg/kg

COCCO[C@@H]1[C@H](OP(=O)(S)OC[C@H]2O[C@@H](n3cc(C)c(=O)[nH]c3=O)C[C@@H]2OP(=O)(S)OC[C@H]2O[C@@H](n3cnc4c(=O)[nH]c(N)nc43)[C@H](OCCOC)[C@@H]2OP(=O)(S)OC[C@H]2O[C@@H](n3ccc(N)nc3=O)[C@H](OCCOC)[C@@H]2OP(=O)(S)OC[C@H]2O[C@@H](n3cc(C)c(=O)[nH]c3=O)C[C@@H]2OP(=O)(S)OC[C@H]2O[C@@H](n3cnc4c(N)ncnc43)[C@H](O)[C@@H]2OP(=O)(S)OC[C@H]2O[C@@H](n3cnc4c(=O)[nH]c(N)nc43)[C@H](O)[C@@H]2OP(=O)(S)OC[C@H]2O[C@@H](n3ccc(N)nc3=O)[C@H](O)[C@@H]2OP(=O)(S)OC[C@H]2O[C@@H](n3ccc(N)nc3=O)[C@H](O)[C@@H]2OP(=O)(S)OC[C@H]2O[C@@H](n3cc(C)c(=O)[nH]c3=O)C[C@@H]2OP(=O)(S)OC[C@H]2O[C@@H](n3ccc(N)nc3=O)[C@H](O)[C@@H]2OP(=O)(S)OC[C@H]2O[C@@H](n3cc(C)c(=O)[nH]c3=O)C[C@@H]2OP(=O)(S)OC[C@H]2O[C@@H](n3cnc4c(=O)[nH]c(N)nc43)[C@H](O)[C@@H]2OP(=O)(S)OC[C@H]2O[C@@H](n3cnc4c(=O)[nH]c(N)nc43)[C@H](O)[C@@H]2OP(=O)(S)OC[C@H]2O[C@@H](n3cnc4c(N)ncnc43)[C@H](O)[C@@H]2OP(=O)(S)OC[C@H]2O[C@@H](n3cc(C)c(=O)[nH]c3=O)C[C@@H]2OP(=O)(S)OC[C@H]2O[C@@H](n3cc(C)c(=O)[nH]c3=O)C[C@@H]2OP(=O)(S)OC[C@H]2O[C@@H](n3cc(C)c(=O)[nH]c3=O)C[C@@H]2OP(=O)(S)OC[C@H]2O[C@@H](n3cnc4c(=O)[nH]c(N)nc43)[C@H](OCCOC)[C@@H]2OP(=O)(S)OC[C@H]2O[C@@H](n3cnc4c(N)ncnc43)[C@H](OCCOC)[C@@H]2O)[C@@H](CO)O[C@H]1n1ccc(N)nc1=O (some centres not stated)
Non-toxic: Activity (Mus musculus [2]) | Activity (Mus musculus [3]) | Activity (Mus musculus [4]) | Activity (Mus musculus [6]) | Activity (Mus musculus [7]) | Activity (Mus musculus [9]) | Activity (Mus musculus [10])
inactive: inhibition (Mus musculus [1])
active: Activity (Mus musculus [5]) | Activity (Mus musculus [8]) | Activity (Mus musculus [11])
3.2 µM: IC50 (BCL1)
